Data on 1 molecule can be found in ChEMBL document CHEMBL1156797, “Synthesis and antiplasmodial activity of new indolone N-oxide derivatives” (J Med Chem, 2010).

Broadly, the ED50 is the dose that gives a 50% effect, or the effect in half of the subjects. As usually defined, the CC50 is the concentration that lowers cell viability or growth by half.

The test system of data set [1] is Plasmodium berghei. Kind of data set: Antimalarial activity against Plasmodium berghei NK65 infected Swiss mice (Mus musculus) assessed as reduction in parasitemia treated intraperitoneally for 3 days measured on day 4. Particulars: NK65, ip.
Data set [2] relates to Plasmodium berghei. Kind of data set: Antimalarial activity against Plasmodium berghei NK65 infected Swiss mice (Mus musculus) assessed as reduction in parasitemia at 10 mg/kg, intraperitoneally after 3 days measured on day 4. Also on record: scale not given: the % may be the effect or the level left. Particulars: route intraperitoneal.
The nature of data set [3]: Cytotoxicity against human KB cells after 72 hrs by alamar blue assay. The format is cell-based. The method, boiled down: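 KB cells were seeded at 4×10^4 cells/mL in RPMI 1640 with 10% heat-inactivated FCS and left 24 h at 37 °C, 5% CO2. A dilution series was added in triplicate for 72 h, then AlamarBlue for 2–4 h. Fluorescence was read at ex 530/em 585 nm, with podophyllotoxin as positive control and values from curve fitting.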
A general note: The colour change of resazurin is a common sign of viable cells or microbes.

Data set [4] in a line: Cytotoxicity against human MCF7 cells after 48 hrs by MTT assay. Format: cell-based. For orientation: Formazan colour is commonly taken as a measure of viable cells.

Consider `CCN(CC)CCCC(C)Nc1ccnc2cc(Cl)ccc12` (centres undefined) [CHLOROQUINE], for which, in data set [1], the 50% effective dose (ED50) stood at 3 mg/kg. Further, the Activity in data set [2] is reported as 100%. Moreover, it took 44 µM to reach half-maximal cytotoxicity in data set [3] (CC50 at 72 h). The same molecule yielded a CC50 at 48 h in data set [4] of 19.4 µM.
